Screening results deposited in PubChem by several laboratories.
In the library only some 2.3% were active in any assay of this set; here they are far more common.
CSN deneddyl inh – CSN deneddylation inhibition | Q92905 | Purified CSN, SCF-Nedd8-OG deneddylation, fluorescence polarization | inhibition, % at 12.5 µM | actives 0.38% (n = 360,000);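 active = pattern-corrected inhibition above about 35%, with an unprinted fluorescence ratio check between 0.5 and 1.5, limit read from the data, passing the limit was not always enough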
Target sequence (Q92905 whole entry, looked up, one chain of several): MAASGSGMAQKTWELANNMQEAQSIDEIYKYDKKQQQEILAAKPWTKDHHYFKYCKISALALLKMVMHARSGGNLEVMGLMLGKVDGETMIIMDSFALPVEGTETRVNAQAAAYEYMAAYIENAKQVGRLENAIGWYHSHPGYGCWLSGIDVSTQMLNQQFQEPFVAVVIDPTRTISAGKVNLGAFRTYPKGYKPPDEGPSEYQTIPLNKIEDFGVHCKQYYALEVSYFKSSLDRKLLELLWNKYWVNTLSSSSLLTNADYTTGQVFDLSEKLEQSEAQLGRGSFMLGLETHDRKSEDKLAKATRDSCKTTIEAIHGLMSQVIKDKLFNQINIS
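Material: purified human Csn5 enzyme expressed in HEK293T cells / Medium: Tris buffer pH 7.5, NaCl, DTT, Tween-20, trehalose, ovalbumin / Compound dosing: 12.5 µM single point / Schedule: 90 min incubation of compound, enzyme and substrate at room temperature / Signal: fluorescence polarization of the substrate / Control set: no-enzyme wells high, enzyme-with-substrate wells low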
Myeloid diff MLP – myeloid differentiation induction | actives 1% (n = 360,000) | AID 624256 | calls only at 10 µM | ER-HoxA9 myeloid progenitors, lysozyme-GFP differentiation, flow cytometry;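 active = normalized GFP-positive differentiation at or above the plate's own cutoff, the solvent-only control mean plus 3 SD; inconclusive = no clear call, values can overlap the other calls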;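 note: cells exposed to compound for four days before flow analysis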
HNF4A DNA FP – change in binding of human HNF4 alpha to DNA | P41235 | HNF4a-FITC DNA binding, fluorescence polarization, 1 h | activity change, % at 10 µM | actives 0.3% (n = 360,000) | AID 1224865; in the data active = activity change above about 30%, passing the limit was not always enough
TPT1 inh – inhibitors of Candida albicans tRNA 2'-phosphotransferase TPT1; recombinant caTPT1, FP RNA substrate dephosphorylation; actives 0.81% (n = 300,000); inhibition, % at 5 µM;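 active = inhibition above the mean of all tested compounds plus 3 SD, set per screening campaign, cut at about 24% in these data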
Rpn11 block – blocks the human proteasome subunit Rpn11; O00487; human 26S proteasome, Ub4-pepOG fluorescence polarization; 20S core pre-blocked with epoxomicin; inhibition, % at 20 µM; actives 0.59% (n = 360,000);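 active = inhibition at 20 µM, scaled to each plate's controls, above about 33%, limit read from the data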
Target sequence (O00487 whole entry, looked up): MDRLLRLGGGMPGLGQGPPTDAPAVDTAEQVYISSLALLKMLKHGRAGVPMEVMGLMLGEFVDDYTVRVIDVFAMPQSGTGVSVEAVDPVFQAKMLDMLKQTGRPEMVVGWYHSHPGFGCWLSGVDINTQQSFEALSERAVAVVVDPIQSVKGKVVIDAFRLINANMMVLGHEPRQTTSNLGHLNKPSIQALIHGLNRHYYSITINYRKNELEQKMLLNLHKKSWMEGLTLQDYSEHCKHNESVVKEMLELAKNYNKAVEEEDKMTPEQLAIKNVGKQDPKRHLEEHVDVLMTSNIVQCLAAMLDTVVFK
Myeloid diff CP1 – promotes myeloid progenitor differentiation; shares compounds with Myeloid diff MLP; ER-HoxA9 myeloid progenitors, GFP/Mac1 double-positive flow; calls only; actives 2% (n = 2,300); AID 651706;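 active = share of green or green-and-red cells above 9 and 9% in run 1 or 4 and 3% in run 2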
GFP autofluor – flagged as fluorescent in myeloid differentiation counter-screen. shares compounds with Myeloid diff MLP. actives 7.4% (n = 2,300). ER-HoxA9 myeloid progenitors, no estrogen, GFP autofluorescence flow cytometry; vehicle wells 0%, positive control 100%. AID 651707. fluorescence response, % (concentration not given with the values);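 active = over 5% cells positive for green fluorescent reporter, or over 2% positive for both it and APC stain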
Numbers stand for hits; i = inactive; ? = inconclusive; nt = not tested or not shown; + = active, no number; ! = not confirmed by another sample.

SMILES | CSN deneddyl inh | Myeloid diff MLP | HNF4A DNA FP | TPT1 inh | Rpn11 block | Myeloid diff CP1 | GFP autofluor
N#CCCSc1nc(N2CCOCC2)c2c(c1C#N)CCCC2 | i | i | i | i | i | i | i
Cc1ccc(S(=O)(=O)Nc2ccc3nc(C)sc3c2)cc1 | i | i | i | i | i | nt | nt
O=S(=O)(c1ccc(Cl)cc1)N1CCCc2ccccc21 | i | i | i | i | i | nt | nt
CC(C)Nc1ncnc2c1ncn2[C@H]1CN(C2CCCC2)C[C@@H](CO)O1 | i | i | i | nt | i | nt | nt
COc1ccc([C@H]2C[C@H](O)[C@@H](n3cc(-c4ccc(F)cc4)nn3)CN2C(=O)C2CCCCC2)cc1 | i | i | i | nt | i | nt | nt
c1ccc(COCCCn2cc(-c3ccccc3)nn2)cc1 | i | + | i | i | i | i | i
O=C(NCCCN1CCOCC1)c1ccc2ccccc2c1 | i | i | i | i | i | nt | nt
C#CC[N+](CC)(CC)CC#Cc1ccccc1 | i | + | i | i | i | + | i
Cc1ccc(NC(=O)c2ccc(NCCN)c([N+](=O)[O-])c2)cc1 | i | i | i | i | i | nt | nt
CCCCOc1cccc(C2C(C(=O)c3ccc(C)o3)=C(O)C(=O)N2c2nnc(C)s2)c1 (stereo not drawn) | i | + | i | nt | i | i | i
COC(=O)c1c(NC(=O)C2(C)Cc3ccccc3C(=O)O2)sc2c1CCCC2 (stereo not drawn) | i | + | i | i | i | i | i
CCOCCCNC(=O)c1c[nH]c2ccc(OCC)cc2c1=O | i | i | i | i | i | nt | nt
Cc1ccccc1-n1cnc2c(sc3nc(N4CCOCC4)c4c(c32)CCCC4)c1=O | i | i | i | i | i | nt | nt
Cc1cc(C)n2nc3nc4c(cc3c2n1)CCCC4 | i | i | i | i | i | i | i
Nc1nc(N)c2cc([N+](=O)[O-])ccc2n1 | i | i | i | nt | i | nt | nt
COc1ccc(CNC(=O)c2cc(C3CC3)nc3c2cnn3C(C)C)cc1 | i | i | i | nt | i | nt | nt
C[C@@H]1CCCCO[C@H](CN(C)C(=O)C2CCCCC2)[C@@H](C)CN([C@H](C)CO)C(=O)c2cc(N(C)C)ccc2O1 | i | i | i | nt | i | i | i
CC(C)C[C@@H](COCc1cccc(Cl)c1)N1CCN(C(=O)c2ccc(C(F)(F)F)cc2)CCC1=O | i | i | i | nt | nt | nt | nt
Cc1ccc([C@H]2N[C@]3(CCCN(Cc4ccc(Br)cc4)C3=O)[C@H]3C(=O)N(Cc4ccccc4)C(=O)[C@@H]23)cc1 | i | i | i | nt | i | nt | nt
O=C1c2ccccc2C(c2nnnn2Cc2ccccc2)N1Cc1cccc(F)c1 (stereo not drawn) | i | i | i | nt | nt | nt | nt
C=CCNC(=O)C1CCCN(S(C)(=O)=O)C1 (stereo not drawn) | i | i | i | i | i | i | i
CCOC(=O)C1CCN(S(=O)(=O)c2ccc3c(c2)N(C(C)=O)CC(C)S3)CC1 (stereo not drawn) | i | i | i | i | i | nt | nt
COC(=O)CSc1nnc(-c2ccc(S(=O)(=O)N3CCC(C)CC3)cc2)o1 | i | i | i | i | i | nt | nt
CCCc1nnc(NC(=O)CCC(=O)N2CCN(c3ccccc3)CC2)s1 | i | i | i | i | i | i | i
CN1c2ccccc2C(C)(C)C12C=Cc1cc(O)ccc1O2 (stereo not drawn) | i | + | 34.6 | i | 81.5 | i | 53.3
SMILES | CSN deneddyl inh | Myeloid diff MLP | HNF4A DNA FP | TPT1 inh | Rpn11 block | Myeloid diff CP1 | GFP autofluor
CN1CCN(c2ccc(S(=O)(=O)N3CCCCC3)cc2NC(=O)/C=C/c2ccc(OC(F)F)cc2)CC1 | i | i | i | i | i | nt | nt
O=C1CC(C(=O)N2CCN(c3ccccn3)CC2)CN1Cc1ccccc1Cl (stereo not drawn) | i | i | i | i | i | nt | nt
COc1ccc(C(O)c2cnc(C)n2Cc2ccccc2)cc1 (stereo not drawn) | i | i | i | nt | i | nt | nt
CC1CC(C)CN(c2ncc3c(n2)CC(c2ccc(Cl)cc2)CC3=O)C1 (stereo not drawn) | i | i | i | i | i | i | i
COc1ccc(S(=O)(=O)N2CCOC2CNC(=O)C(=O)NCc2ccccn2)cc1OC (stereo not drawn) | i | + | i | nt | i | i | i
Cc1ccsc1/C=C/c1ccc2cccc(O)c2n1 | i | i | i | i | i | nt | nt
O=C(c1[nH]c(C(F)(F)F)nc1-c1ccccc1)N1CCN(c2cccc(C(F)(F)F)n2)CC1 | i | i | i | nt | i | nt | nt
CCCNC(=O)c1ccc2c(=O)c(O)c(-c3ccc(C)cc3)[nH]c2c1 | i | i | i | i | i | nt | nt
CC(=O)Nc1nonc1NC(=O)COc1ccccc1 | i | i | i | i | i | nt | nt
CCCc1nc(SCC(=O)Nc2cc(C)on2)c2ccccc2n1 | i | i | i | i | i | nt | nt
O=[N+]([O-])c1ccc2[nH]c(O)c(N=Nc3ccc(F)cc3)c2c1 | i | + | i | i | i | i | 9.8
CCC(c1nnnn1C(C)(C)C)N1CCN(C/C=C/c2ccccc2)CC1 (stereo not drawn) | i | i | i | nt | i | nt | nt
Cc1cc(Cl)ccc1NC(=S)N1CCN(Cc2ccc3c(c2)OCO3)CC1 | i | + | i | i | i | i | i
Cc1cc(C)cc(N2CC(C(=O)OCC(=O)Nc3cc(C)on3)CC2=O)c1 (stereo not drawn) | i | i | i | i | i | nt | nt
CCc1nc2c(OCCOc3ccc(F)cc3)cccn2c1N(C)C(=O)c1ccc(OC)cc1 | i | i | i | nt | i | nt | nt
CN(C)N=Nc1ccc(-c2cn(Cc3ccccc3)cn2)cc1 | i | i | i | i | i | i | i
C(=NNc1ccc2ccccc2n1)c1ccccn1 | i | ? | i | nt | i | nt | nt
O=C(COc1ccc(Cl)cc1Cl)NN1C(=O)/C(=C\c2ccc(Cl)cc2)SC1=S | i | i | i | i | i | nt | nt
COc1ccc(C)cc1Nc1n[n+](-c2ccccc2)c(-c2ccc(OC)c(OC)c2OC)s1 | i | i | i | i | i | nt | nt
Fc1ccc(C(c2nnnn2C2CCCCC2)N2CCCC2)cc1 (stereo not drawn) | i | i | i | i | i | nt | nt
N#C/C(C(=O)N1CCOCC1)=C1/SC(Cc2ccccc2)C(=O)N1c1ccccc1 (stereo not drawn) | i | i | i | i | i | nt | nt
Cc1nc(SCC(=O)Nc2ccccc2C(F)(F)F)c2c(=O)n(C)c(=O)n(C)c2n1 | i | + | i | i | i | i | i
CCCCC(=O)Nc1ccc(NC(=O)c2ccc([N+](=O)[O-])cc2)cc1OC | i | i | i | i | i | nt | nt
CCc1ccc2c(c1)cc(CN(C(=S)Nc1ccccc1C)C1CC1)c1nnnn12 | i | i | i | i | i | i | i
COc1ccc(NC(=O)N(C)C[C@H]2Oc3ccc(NC(=O)CCN4CCOCC4)cc3C(=O)N([C@H](C)CO)C[C@@H]2C)cc1 | i | i | i | nt | i | i | i
Cc1ccc(-n2nnnc2Sc2nc([N+](=O)[O-])nn2C)cc1 | i | + | i | i | i | i | i
CCN(CC)c1ccc(C=NNc2ccc([N+](=O)[O-])cn2)cc1 | i | + | i | nt | nt | i | 12.9
NCCCC[C@@H]1NC(=O)[C@H](CCC(=O)O)NC(=O)c2cc([N+](=O)[O-])cc(I)c2SC[C@@H](C(=O)NCC(N)=O)NC1=O | i | i | i | i | i | nt | nt
CC(C)CC(N)c1csc(NC(=O)c2cc(C(C)(C)C)nn2Cc2ccccc2)n1 (stereo not drawn) | i | i | i | nt | i | nt | nt
